Results on five compounds are retold here after ChEMBL document CHEMBL5257128, “Design, synthesis and biological evaluation of covalent peptidomimetic 3CL protease inhibitors containing nitrile moiety” (Bioorg Med Chem, 2023).

One may read the AUC as concentration integrated over time. As usually defined, the MRT is the average time that molecules of a dose stay in the body. Usually Tmax stands for the time at which the peak concentration occurs. Broadly, the Vdss is the apparent volume that relates the amount in the body to the concentration in plasma or blood. Usually Cmax stands for the maximum level reached in the sampled fluid or tissue. In general, EC50 refers to the concentration that produces a half-maximal response. A word on the IC50: it is the midpoint of a concentration-inhibition curve. For orientation: CC50 means the concentration at which the toxic effect on the cells reaches its halfway point.

Data set [1] in a line: Metabolic stability in mouse liver microsomes assessed as half life in presence of NADPH incubated upto 45 mins by LC/MS analysis. The data set is classed as ADME, Microsome. To be noted: 0.75 h. In outline:
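Mouse liver microsomes at 0.5 mg/mL final protein in K/Mg buffer, preincubated 5 min at 37 °C. Reaction started with NADPH (6 mM stock) and sampled at 0, 5, 15, 30 and 45 min. Each sample was quenched with acetonitrile containing internal standard, centrifuged, diluted with water, and analysed by LC/MS for remaining parent.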
A general note: Microsomes from liver hold many membrane-bound enzymes, among them those of drug oxidation.

Data set [2] can be described thus: Observed AUCinfinity in mouse at 20 mg/kg, po by LC-MS/MS analysis. To be noted: in vivo. On the set-up: dose 20 mg/kg, route po. Format: ADME, organism-based.
Data set [3] in a line: Observed MRTinfinity in mouse at 20 mg/kg, po by LC-MS/MS analysis. Format: ADME, organism-based. To be noted: in vivo.
Data set [4] in a line: Tmax in mouse at 10 mg/kg, iv by LC-MS/MS analysis. Format: ADME, organism-based. The conditions noted are these: in vivo.
A short description of data set [5]: Observed volume of distribution at steady state in mouse at 10 mg/kg, iv by LC-MS/MS analysis. The data set is classed as ADME, organism-based. To be noted: in vivo.
Data set [6] in a line: Oral bioavailability in mouse at 20 mg/kg by LC-MS/MS analysis. The conditions noted are these: in vivo. Format: ADME, organism-based.
A short description of data set [7]: Cmax in mouse at 20 mg/kg, po by LC-MS/MS analysis. Format: ADME, organism-based. Also on record: dose 20 mg/kg, route po. The conditions noted are these: in vivo.
Data set [8] in a line: AUClast in mouse at 10 mg/kg, iv by LC-MS/MS analysis. The conditions noted are these: in vivo. Format: ADME, organism-based. Also on record: dose 10 mg/kg, route iv.
In the next data set the test system is SARS-CoV-2. The data set can be described thus: Antiviral activity against SARS-CoV-2 infected in African green monkey Vero E6 cells pre-incubated for 1 hr followed by viral infection measured after 2 hrs by qRT-PCR analysis. Format: functional, organism-based. The conditions noted are these: Severe acute respiratory syndrome coronavirus 2, Vero C1008. On the technique in general: In qPCR the cycle at which signal appears reflects the starting amount.

Data set [9] in a line: Metabolic stability in human liver microsomes assessed as half life in presence of NADPH incubated upto 45 mins by LC/MS analysis. To be noted: 0.75 h. The data set is classed as ADME, Microsome. In outline: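 Human or mouse liver microsomes, final protein 0.5 mg/mL, in K/Mg buffer. Compound was added from a 1.5 µM spiking solution containing 0.75 mg/mL microsomes, then preincubated 5 min at 37 °C. The reaction was started with NADPH (6 mM stock) and sampled at 0, 5, 15, 30 and 45 min. Samples were quenched with acetonitrile containing internal standard, centrifuged, and the supernatant analysed by LC/MS.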

The nature of data set [10]: Cmax in mouse at 10 mg/kg, iv by LC-MS/MS analysis. Format: ADME, organism-based. Also on record: dose 10 mg/kg, route iv. To be noted: in vivo.
Data set [11] can be described thus: Observed MRTinfinity in mouse at 10 mg/kg, iv by LC-MS/MS analysis. Format: ADME, organism-based. To be noted: in vivo.
Data set [12] in a line: AUClast in mouse at 20 mg/kg, po by LC-MS/MS analysis. Format: ADME, organism-based. Also on record: dose 20 mg/kg, route po. The conditions noted are these: in vivo.
Data set [13] can be described thus: Observed AUCinfinity in mouse at 10 mg/kg, iv by LC-MS/MS analysis. The data set is classed as ADME, organism-based. Also on record: dose 10 mg/kg, route iv. The conditions noted are these: in vivo.
Data set [14] concerns the target Replicase polyprotein 1ab (Severe acute respiratory syndrome coronavirus 2, UniProt P0DTD1). Description: Inhibition of full length SARS-CoV-2 3CL protease expressed in Escherichia coli BL21 (DE3) using Dacyl-KTSAVLQSGFRKME-Edans fluorogenic peptide as substrate pre-incubated for 10 mins followed by substrate addition by FRET assay.
The subject of a further data set is Vero C1008. The data set can be described thus: Cytotoxicity against African green monkey Vero E6 cells assessed as reduction in cell viability measured after 24 hrs by CCK8 assay. The conditions noted are these: chlorocebus sabaeus, vero c1008, 24 h. Format: toxicity, cell-based. On the technique in general: Tetrazolium dyes change colour on reduction, which living cells bring about.

The nature of data set [15]: Tmax in mouse at 20 mg/kg, po by LC-MS/MS analysis. Format: ADME, organism-based. To be noted: in vivo.
A short description of data set [16]: Half life in mouse at 20 mg/kg, po by LC-MS/MS analysis. Format: ADME, organism-based. The conditions noted are these: in vivo.
A short description of data set [17]: Selectivity Index, ratio of CC50 for African green monkey Vero E6 cells to EC50 for antiviral activity against SARS-CoV-2 infected in African green monkey Vero E6. Format: toxicity, Vero C1008. The conditions noted are these: read-out: Ratio CC50/EC50.
Data set [18] is described as follows: Half life in mouse at 10 mg/kg, iv by LC-MS/MS analysis. Format: ADME, organism-based. The conditions noted are these: in vivo.

`CC(C)(C)[C@H](NC(=O)C(F)(F)F)C(=O)N1C[C@H]2[C@@H]([C@H]1C(=O)N[C@H](C#N)C[C@@H]1CCNC1=O)C2(C)C`: the t1/2 was 4.64 min in [1] and 37.93 min in data set [9]. The AUC turned out to be 2311.94 ng·h/mL in data set [2] and 3361.32 ng·h/mL in [13]. The MRT worked out at 51 min in [3] and 23.4 min in [11]. Besides, the Tmax in data set [4] was determined as 4.98 min. In [5] (iv, 10 mg/kg), the Vdss was found to be 1.18 L/kg. Besides, the F in data set [6] was 34.59%. Moreover, the figures for the Cmax in data set [7] and in data set [10] were 2521.64 ng/mL and 9630 ng/mL, respectively. Further, the AUClast in data set [8] was 3336.46 ng·h/mL; in [12] it was 2308.32 ng·h/mL. This compound registered an EC50 with SARS-CoV-2 of 580 nM.

In [14], `CC(C)(C)[C@H](NS(=O)(=O)C1CC1)C(=O)N1C[C@H]2[C@@H]([C@H]1C(=O)N[C@H](C#N)C[C@@H]1CCNC1=O)C2(C)C` registered an IC50 of 22.8 nM.

With `CC(C)(C)[C@H](NC(=O)C(F)(F)F)C(=O)N1CC2(CC2)C[C@H]1C(=O)N[C@H](C#N)C[C@@H]1CCNC1=O`, the IC50 in data set [14] amounted to 36.8 nM.

For the compound `CC(C)(C)[C@H](NS(=O)(=O)C(F)(F)F)C(=O)N1C[C@H]2[C@@H]([C@H]1C(=O)N[C@H](C#N)C[C@@H]1CCNC1=O)C2(C)C`, the t1/2 in data set [1] was found to be 97.89 min; in [16], 42.6 min; in [9] it was 652.17 min; in data set [18], 21 min. The results for the area under the curve (AUC) in [2] and in [13] were 1904.9 ng·h/mL and 4120.05 ng·h/mL, respectively. Moreover, the mean residence time (MRT) amounted to 48 min in data set [3] and 17.4 min in [11]. Moreover, the time to peak (Tmax) in [4] was 4.8 min; in data set [15], 30 min. Besides, the half-maximal cytotoxic concentration (CC50) in the data set with Vero C1008 is greater than 200 µM. Moreover, the Vd in data set [5] (read-out: Vdss) amounted to 0.69 L/kg. Moreover, in [14], it took 22.4 nM to reach half-maximal inhibition (IC50). Also, the F in data set [6] was 23.09%. Besides, the highest concentration (Cmax) in [7] is 2052.36 ng/mL; in [10] it was 10500 ng/mL. Moreover, the AUClast amounted to 4118.55 ng·h/mL in [8] and 1901.84 ng·h/mL in [12]. Also, the selectivity ratio in [17] is greater than 1500. This compound also yielded an EC50 in the data set on SARS-CoV-2 of 170 nM.

In data set [14], `CC(C)(C)[C@H](NC(=O)C(F)(F)F)C(=O)N1[C@@H]2CC[C@@H](C2)[C@H]1C(=O)N[C@H](C#N)C[C@@H]1CCNC1=O` showed an IC50 of 54.6 nM.
